Screens from PubChem BioAssay.
An excerpt weighted towards active compounds, which were near 2.4% of everything screened.
TPT1 inhibitor – Candida albicans TPT1 enzyme inhibitors, primary screen, biochemical, fluorescence polarization. recombinant caTPT1, FP RNA substrate dephosphorylation. inhibition, % at 5 µM. hit rate 0.81% among 300,000. AID 1962, 2009;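 active means inhibition above the mean of all tested compounds plus 3 SD, set per screening campaign, cut at about 24% in these data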;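 further: plate controls were DMSO alone for no effect and ferristatin control at 100 nM for full effect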
Rin1-Abl PPI inh – inhibitors of Rin1-Abl protein binding, primary screen, biochemical, TR-FRET | inhibition, % at 7.35 µM | hit rate 0.4% among 360,000 | AID 588664, 2011; in the data active means inhibition above about 5%, passing the limit was not always enough
CSN deneddyl inh – inhibitors of CSN-mediated cullin deneddylation, primary screen, biochemical, fluorescence polarization, uHTS | Purified CSN, SCF-Nedd8-OG deneddylation | inhibition, % at 12.5 µM | hit rate 0.38% among 360,000;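 active means pattern-corrected inhibition above about 35%, with an unprinted fluorescence ratio check between 0.5 and 1.5, limit read from the data, passing the limit was not always enough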;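 further: 0% = enzyme with substrate and 100% = substrate without enzyme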
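assay system = purified human Csn5 enzyme expressed in HEK293T cells | amount = 0.24 nM enzyme | buffer or medium = Tris/NaCl/DTT buffer, pH 7.5 | reagent = 10 nM SCFSkp2-Nedd8OG | compound = one concentration, 12.5 µM, 0.25% DMSO | times = 90 min reaction at room temperature | signal = FP | read-out basis = % inhibition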
Rpn11 block – Rpn11 (PSMD14) deubiquitinase inhibitors, primary screen, biochemical, fluorescence polarization, uHTS | inhibition, % at 20 µM | human 26S proteasome, Ub4-pepOG fluorescence polarization; 20S core pre-blocked with epoxomicin | AID 588493, 2011 | hit rate 0.59% among 360,000;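 active means inhibition at 20 µM, scaled to each plate's controls, above about 33%, limit read from the data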
Neddylation inh – inhibitors of cullin neddylation, primary screen, biochemical, TR-FRET, uHTS, NAE and Ubc12; NEDD8-conjugating enzyme Ubc12 (Homo sapiens) + NEDD8-activating enzyme E1 regulatory …; inhibition, % at 25 µM; hit rate 0.58% among 360,000; AID 651699, 2012; in the data active means inhibition above about 36%
HNF4A DNA FP – change in binding of human HNF4A to DNA, primary screen, biochemical, fluorescence polarization, FITC-DNA | 1 h | activity change, % at 10 µM | hit rate 0.3% among 360,000 | AID 1224865, 2016; in the data active means activity change above about 30%, passing the limit was not always enough
Target sequence (P41235 whole entry, looked up): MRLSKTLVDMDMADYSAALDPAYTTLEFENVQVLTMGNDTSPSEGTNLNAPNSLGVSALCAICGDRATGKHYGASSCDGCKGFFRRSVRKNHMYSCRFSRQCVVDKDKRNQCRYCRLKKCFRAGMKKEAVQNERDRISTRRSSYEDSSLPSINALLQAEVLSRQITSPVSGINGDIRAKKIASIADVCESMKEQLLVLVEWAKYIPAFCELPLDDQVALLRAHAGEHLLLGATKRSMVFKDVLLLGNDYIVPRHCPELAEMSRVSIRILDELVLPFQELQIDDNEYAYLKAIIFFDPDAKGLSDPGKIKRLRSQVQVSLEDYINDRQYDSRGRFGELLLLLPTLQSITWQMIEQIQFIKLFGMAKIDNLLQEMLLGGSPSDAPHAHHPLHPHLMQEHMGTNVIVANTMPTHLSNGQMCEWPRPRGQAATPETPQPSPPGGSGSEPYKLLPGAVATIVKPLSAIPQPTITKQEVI
caTPT1 confirm – Candida albicans TPT1 inhibitors, confirmation, biochemical, fluorescence polarization, triplicate; shares compounds with TPT1 inhibitor; recombinant caTPT1, RNase T1 coupled; inhibition, % at 5 µM; hit rate 74% among 2,400;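 active means inhibition above the primary screen limit, the mean inhibition of all tested compounds plus 3 SD, cut at about 25% in these data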
RNase T1 inh – RNase T1 inhibitors, counter-screen for TPT1 inhibitor project, biochemical, fluorescence polarization; RNase T1 cleavage, 1536-well; AID 2153, 2009; hit rate 83% among 2,400; inhibition, % at 5 µM; shares compounds with TPT1 inhibitor;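 active means inhibition above the solvent-only control well mean plus 3 SD, limit set per screening run, cut at about 23% in these data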;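 further: plate controls were DMSO wells with enzyme for no effect and wells without RNase T1 for full effect; inhibitors block cleavage so intact labeled substrate keeps polarization high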
Target sequence (P00651 whole entry, looked up): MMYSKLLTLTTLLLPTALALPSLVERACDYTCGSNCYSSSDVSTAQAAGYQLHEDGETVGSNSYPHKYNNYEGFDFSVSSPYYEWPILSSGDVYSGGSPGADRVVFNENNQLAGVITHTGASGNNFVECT
The depositor's hits bear a star; i = inactive; . = no result given.

SMILES	TPT1 inhibitor	Rin1-Abl PPI inh	CSN deneddyl inh	Rpn11 block	Neddylation inh	HNF4A DNA FP	caTPT1 confirm	RNase T1 inh
O=C1CSc2ccc(S(=O)(=O)N3CCN(c4ccccc4F)CC3)cc2N1	28*	2	1	-2	-3	1	3	10
CC1=NN(c2ccccc2)C(=O)C1C=Nc1ccc(N(C)C)cc1 (configuration not stated)	42*	5	10	33	-30	3	67*	77*
CNC(=S)Nc1cccc(-c2cnc3ccccc3n2)c1	-2	3	5	-2	-28	1	.	.
COc1ccc(N2CCN(C(=O)c3ccc4c(c3)NC(=O)C(CSCc3ccc(C)cc3)N4)CC2)cc1 (configuration not stated)	92*	.	.	.	.	.	22	34*
CCCOc1cccc(C(=O)Nc2ccc3c(c2)OCCO3)c1	-2	-2	3	1	3	-2	.	.
CCNc1ccc(Br)cc(C(=O)/C=C/c2c(Cl)cccc2Cl)c1=O	70*	2	37*	54*	6	3	75*	84*
Cc1ccc2c(c1)c1c3n2CCN(C(=O)CN2CCN(C)CC2)C3CCC1 (configuration not stated)	1	-2	9	-4	34	-4	.	.
O=C(NN1C(=O)/C(=C/c2ccc(O)cc2)SC1=S)c1cccc(O)c1	71*	-2	129	.	-62	107*	67*	72*
CC1CC/C(=C\c2ccc3c(c2)OCO3)C(=O)/C1=C/c1ccc2c(c1)OCO2 (configuration not stated)	31*	-1	10	22	14	10	15	21
Cc1onc(-c2ccccc2)c1C(=O)OCC(=O)Nc1ccccc1Cl	.	2	4	4	-3	-4	.	.
Cc1ccc(SC(C)C(=O)NCc2ccncc2)cc1 (configuration not stated)	114*	1	-6	-7	-5	-3	6	7
CCOC(=O)N1CCN(c2cc(NCCC(=O)O)c3c4c(onc24)-c2ccccc2C3=O)CC1	137*	-12	5	.	-29	97	185*	152*
CC(C)CNc1ncnc2c1sc1nc(N3CCOCC3)c3c(c12)CC(C)(C)OC3	0	-1	-5	-2	-59	1	.	.
Cc1oc(-c2cccs2)nc1CN1CCC(c2ccccc2)CC1	5	-2	3	5	19	0	.	.
CCc1nn(C(CC)C(=O)NCCCN2CC(C)CC(C)C2)c(=O)c2cc3oc(C)cc3n12 (configuration not stated)	-4	-1	3	-12	-1	1	.	.
CCCCN1C(=O)/C(=C/C=C2\N(C)c3ccccc3C2(C)C)SC1=S	196*	.	.	.	.	.	134*	124*
O=C(CCN1C(=O)/C(=C/c2ccccc2)SC1=S)Nc1ccccn1	0	-1	-5	5	-13	2	.	.
N#C/C(=C\c1ccc(Sc2ccc(Cl)cc2)o1)c1nc2ccccc2[nH]1	52*	-3	4	26	.	14	51*	66*
NNc1nc2c(-c3ccc(Cl)cc3)nnn2c2ccccc12	39*	0	27	.	.	39*	23	29*
COc1cc(SC)ccc1C(=O)NCCCn1ccnc1	-1	0	-1	0	-9	-1	.	.
CN1/C(=C\C=C(/C#N)C(=O)Nc2ccc(Cl)cc2)C(C)(C)c2ccccc21	112*	-4	24	38	0	66	36*	52*
COc1cc(C(CC(=O)Nc2cccc(C)n2)N2Cc3ccccc3C2=O)cc(OC)c1OC (configuration not stated)	2	1	4	0	-6	3	.	.
CCc1cc(C(=O)Cc2cnn(-c3ccccc3)c2)c(O)cc1O	0	-2	-7	3	16	3	.	.
Cc1nnc(N2CCC(C(=O)N3CCCCC3)CC2)c2nn(-c3ccc(Cl)cc3)c(C)c12	0	6	3	-4	38	6	.	.
C=CCn1c(C)c(/C=C/c2cc[n+](C)cc2)c2ccccc21	119*	-83	140	.	i	181	127*	122*
SMILES	TPT1 inhibitor	Rin1-Abl PPI inh	CSN deneddyl inh	Rpn11 block	Neddylation inh	HNF4A DNA FP	caTPT1 confirm	RNase T1 inh
Cn1cc(/C=C/C(=O)c2ccccc2)c2ccccc21	34*	-4	1	31	-20	16	38*	45*
O=C(/C=C/N1CCOCC1)c1coc2ccccc12	26*	-4	2	13	5	2	1	14
NC(=O)Cn1c(=O)n(Cc2ccccc2)c(=O)c2cccnc21	-1	1	2	2	13	1	.	.
NC(=O)CC(NC(=O)Cc1cccc2ccccc12)c1ccc(NC2CCCCCC2)c([N+](=O)[O-])c1 (configuration not stated)	11	-2	29	12	-36	21	.	.
N#CC1=C(N)OC2=C(CC/C2=C\c2ccccc2Cl)C1c1ccccc1Cl (configuration not stated)	67*	1	70	.	34	81	81*	89*
CN1CCc2c(sc(N)c2C(=O)c2ccc(Cl)cc2)C1	32*	-3	24	.	-4	40*	37*	48*
Cc1ccc(S(=O)(=O)c2cc3c(=O)n4ccccc4nc3n(C)c2=N)cc1C	0	-2	5	-13	.	3	.	.
O=C(NCCN1C(=O)S/C(=C\c2cccnc2)C1=O)C1=NN(c2ccccc2)C(=O)CC1	-3	-1	0	4	-17	-1	.	.
COc1cc([N+](=O)[O-])ccc1-c1ccc(/C=N/NC(N)=O)o1	51*	-6	43*	.	-36	87*	58*	68*
O=C(Nc1nc2c(F)cccc2s1)C1CC1	2	-2	0	-8	5	-1	.	.
Cn1c(C(=O)NCCCN2CCN(c3ccccc3F)CC2)cc2c(=O)[nH]c3ccccc3c21	0	3	-1	2	23	3	.	.
O=C1[C@@H](Oc2ccccc2)[C@@H](c2ccncc2)N1c1ccccc1	.	-2	0	0	0	4	.	.
CCCn1c(/C=C/c2ccco2)nc2ccccc21	25*	-1	14	19	38	4	38*	51*
